Reference: ChEMBL document CHEMBL1121799, “Beta-adrenoceptor stimulant properties of amidoalkylamino-substituted 1-aryl-2-ethanols and 1-(aryloxy)-2-propanols” (1981)

Key:
[1] = system: Canis familiaris; assay: Effective dose required for the maximum hind limb perfusion pressure(HLPP) in anesthetized dogs.; assay type: functional; settings: Canis lupus familiaris, Hindlimb
How it was run: (§1)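 Anesthetized dogs on pentobarbital (20 mg/kg iv, then 2 mg/kg iv every 30 min), ventilated with 40% O2 in air. Left hind limb pump-perfused from the abdominal aorta, heparin 500 IU/kg iv. HR from a lead II ECG-driven cardiotachometer. Arterial pCO2 held at 34-42 mmHg and pH 7.35-7.43. Cumulative iv doses in saline. ED50 taken from dose-response curves of peak HR or HLPP change.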

[2] = species on record: Canis familiaris; assay: Intrinsic sympathomimetic activity (ISA), calculated as the percent of maximum change in hind limb perfusion pressure (HLPP); assay type: functional, Canis lupus familiaris, Hindlimb
How it was run: (§2)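 Same anesthetized, ventilated dog preparation with a pump-perfused left hind limb. An isoproterenol curve was run first. About 45 min later, once HR and HLPP had returned to control, cumulative iv doses of test compound in saline were given. ISA is the maximum HR or HLPP change produced by the compound, expressed as a percentage of the isoproterenol maximum.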

[3] = species on record: Canis familiaris; assay: Selectivity is expressed as the ratio of ED50 on hind limb perfusion pressure to the ED50 on heart rate; assay type: functional, Canis lupus familiaris
How it was run: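 Cardioselectivity is the ratio of ED50 for HLPP to ED50 for HR. Both come from cumulative iv dose-response curves in pentobarbital-anesthetized dogs with a pump-perfused hind limb and a cardiotachometer reading HR.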

[4] = species on record: Canis familiaris; assay: Intrinsic sympathomimetic activity (ISA, calculated as the percent of maximum change in heart rate (HR); assay type: functional, Canis lupus familiaris; how it was run: as §2
[5] = system: Canis familiaris; assay: Effective dose required for the maximum heart rate in anesthetized dogs.; assay type: functional; settings: Canis lupus familiaris; how it was run: as §1

Compound	ED50 [1]	ISA [2]	Selectivity [3]	ISA [4]	ED50 [5]
O=C(Cc1ccccc1)NCCNCC(O)COc1ccc(O)cc1.O=C(O)C(=O)O (centres undefined)	0.09 µmol/kg	40%	3.3	40%	0.027 µmol/kg
O=C(NCCNCC(O)COc1ccc(O)c(CO)c1)Nc1ccccc1.O=C(O)C(=O)O (centres undefined)	0.112 µmol/kg	32%	2.5	42%	0.045 µmol/kg
CC(C)C(=O)NCCNCC(O)COc1ccc(O)c(CO)c1.O=C(O)C(=O)O (centres undefined)	0.27 µmol/kg	30%	6.3	26%	0.043 µmol/kg
CC(C)NCC(O)COc1ccc(O)c(CO)c1.O=C(O)C(=O)O (centres undefined)	0.098 µmol/kg	55%	1.5	44%	0.067 µmol/kg
CC(C)C(=O)NCCNCC(O)c1cc(O)cc(O)c1.O=C(O)C(=O)O (centres undefined)	0.105 µmol/kg	100%	3	89%	0.035 µmol/kg
O=C(NCCNCC(O)COc1cccc(O)c1)Nc1ccccc1.O=C(O)C(=O)O (centres undefined)	> 1.5 µmol/kg	0%	>170	21%	0.009 µmol/kg
O=C(NCCNCC(O)COc1ccc(O)cc1)Nc1ccccc1.O=C(O)C(=O)O (centres undefined)	0.165 µmol/kg	45%	2.8	52%	0.058 µmol/kg
CC(C)C(=O)NCCNCC(O)COc1ccc(O)cc1.O=C(O)C(=O)O (centres undefined)	0.078 µmol/kg	40%	3.9	30%	0.02 µmol/kg
CC(C)C(=O)NCCNCC(O)COc1cccc(O)c1.O=C(O)C(=O)O (centres undefined)	0.26 µmol/kg	33%	1.2	25%	0.209 µmol/kg
CC(C)NCC(O)COc1cc(O)cc(O)c1.O=C(O)C(=O)O (centres undefined)	0.012 µmol/kg	25%	1	32%	0.012 µmol/kg
O=C(NCCNCC(O)c1ccc(O)c(O)c1)Nc1ccccc1.O=C(O)C(=O)O (centres undefined)	0.0054 µmol/kg	100%	6	100%	0.0009 µmol/kg
CC(C)NCC(O)COc1ccc(O)c(O)c1.O=C(O)C(=O)O (centres undefined)	0.0012 µmol/kg	100%	1	100%	0.0012 µmol/kg
CC(C)C(=O)NCCNCC(O)c1ccc(O)c(O)c1.O=C(O)C(=O)O (centres undefined)	0.006 µmol/kg	100%	2.4	84%	0.0025 µmol/kg
O=C(NCCNCC(O)c1cc(O)cc(O)c1)Nc1ccccc1.O=C(O)C(=O)O (centres undefined)	0.755 µmol/kg	100%	1	80%	0.755 µmol/kg
O=C(NCCNCC(O)COc1ccc(O)c(O)c1)Nc1ccccc1.O=C(O)C(=O)O (centres undefined)	0.1 µmol/kg	100%	24.4	80%	0.0041 µmol/kg
CC(C)C(=O)NCCNCC(O)c1ccc(O)c(CO)c1.O=C(O)C(=O)O (centres undefined)	0.152 µmol/kg	100%	2	85%	0.077 µmol/kg
O=C(NCCNCC(O)COc1cc(O)cc(O)c1)Nc1ccccc1.O=C(O)C(=O)O (centres undefined)	> 5.5 µmol/kg	0%	>135	28%	0.041 µmol/kg
CC(C)C(=O)NCCNCC(O)COc1cc(O)cc(O)c1.O=C(O)C(=O)O (centres undefined)	0.016 µmol/kg	18%	0.8	19%	0.019 µmol/kg
CC(C)C(=O)NCCNCC(O)c1cccc(O)c1.O=C(O)C(=O)O (centres undefined)	0.132 µmol/kg	75%	3.5	75%	0.038 µmol/kg
O=C(NCCNCC(O)c1ccc(O)cc1)Nc1ccccc1.O=C(O)C(=O)O (centres undefined)	0.228 µmol/kg	70%	2.3	71%	0.098 µmol/kg
CC(C)C(=O)NCCNCC(O)COc1ccc(O)c(O)c1.O=C(O)C(=O)O (centres undefined)	0.0016 µmol/kg	100%	1	100%	0.0016 µmol/kg
O=C(NCCNCC(O)c1ccc(O)c(CO)c1)Nc1ccccc1.O=C(O)C(=O)O (centres undefined)	0.304 µmol/kg	88%	8	76%	0.038 µmol/kg
CCN(CC)C(=O)NCCNCC(O)COc1ccc(O)cc1.O=C(O)C(=O)O (centres undefined)	0.036 µmol/kg	18%	10	28%	0.037 µmol/kg

Compound	ED50 [1]	ISA [2]	Selectivity [3]	ISA [4]	ED50 [5]
COCCNC(=O)NCCNCC(O)COc1ccc(O)cc1.O=C(O)C(=O)O (centres undefined)	0.052 µmol/kg	58%	2.5	74%	0.021 µmol/kg
O=C(NCCO)NCCNCC(O)COc1ccc(O)cc1.O=C(O)C(=O)O (centres undefined)	0.236 µmol/kg	49%	3.1	69%	0.077 µmol/kg
CC(C)NC(=O)NCCNCC(O)COc1ccc(O)cc1.O=C(O)C(=O)O (centres undefined)	0.193 µmol/kg	26%	0.8	60%	0.235 µmol/kg
O=C(O)C(=O)O.O=S(=O)(NCCNCC(O)COc1ccc(O)cc1)c1ccccc1 (centres undefined)	0.055 µmol/kg	45%	0.7	55%	0.074 µmol/kg
COCCN(C)C(=O)NCCNCC(O)COc1ccc(O)cc1.O=C(O)C(=O)O (centres undefined)	> 3 µmol/kg	0%	>250	27%	0.012 µmol/kg
O=C(O)C(=O)O.O=S(=O)(NCCNCC(O)COc1ccc(O)cc1)Nc1ccccc1 (centres undefined)	0.052 µmol/kg	79%	2.9	92%	0.018 µmol/kg
CN(C)S(=O)(=O)NCCNCC(O)COc1ccc(O)cc1.O=C(O)C(=O)O (centres undefined)	0.175 µmol/kg	80%	2.5	80%	0.069 µmol/kg
CC(C)C(=O)NCCNCC(O)c1ccc(O)cc1.O=C(O)C(=O)O (centres undefined)	0.071 µmol/kg	82%	1.3	90%	0.056 µmol/kg
CN(C)C(=O)NCCNCC(O)COc1ccc(O)cc1.O=C(O)C(=O)O (centres undefined)	> 1 µmol/kg	0%	>40	29%	0.024 µmol/kg
CC(C)NCC(O)COc1cccc(O)c1.O=C(O)C(=O)O (centres undefined)	0.067 µmol/kg	33%	3.7	57%	0.018 µmol/kg
O=C(NCCNCC(O)c1cccc(O)c1)Nc1ccccc1.O=C(O)C(=O)O (centres undefined)	0.286 µmol/kg	55%	2	42%	0.143 µmol/kg
Cl.O=C(NCCNCC(O)COc1ccc(O)cc1)N(CCO)CCO (centres undefined)	2.33 µmol/kg	42%	16	41%	0.145 µmol/kg
CN(CCO)C(=O)NCCNCC(O)COc1ccc(O)cc1.Cl (centres undefined)	1.17 µmol/kg	48%	33	43%	0.037 µmol/kg
Cl.O=C(NCCNCC(O)COc1ccc(O)cc1)NCc1ccccc1 (centres undefined)	0.081 µmol/kg	70%	4.3	80%	0.019 µmol/kg
CC(C)NCC(O)c1ccc(O)c(CO)c1 (centres undefined)	0.009 µmol/kg	100%	0.04	100%	0.222 µmol/kg
NC(=O)NCCNCC(O)COc1ccc(O)cc1 (centres undefined)	0.134 µmol/kg	50%	1.7	92%	0.078 µmol/kg
CC(C)NCC(O)c1ccc(O)cc1 (centres undefined) [DETERENOL]	0.077 µmol/kg	55%	7.7	88%	0.01 µmol/kg
CC(C)NCC(O)c1ccc(O)c(O)c1 (centres undefined) [ISOPROTERENOL]	0.0008 µmol/kg	100%	0.5	100%	0.0014 µmol/kg
CC(C)NCC(O)c1cc(O)cc(O)c1 (centres undefined) [METAPROTERENOL]	0.014 µmol/kg	100%	1	83%	0.014 µmol/kg
CC(C)NCC(O)c1cccc(O)c1 (centres undefined) [METATEROL]	0.138 µmol/kg	100%	1.9	100%	0.071 µmol/kg
CC(C)NC[C@H](O)COc1ccc(O)cc1 [PRENALTEROL]	0.006 µmol/kg	31%	–	56%	0.031 µmol/kg
O=C(NCCNCC(O)COc1ccc(O)cc1)N1CCOCC1 (centres undefined) [XAMOTEROL]	> 3 µmol/kg	0%	>250	50%	0.012 µmol/kg
